Sampled rows, rich in hits. Any-hit rate of the full collection: about 6.8%.
MKP-1 inh – blocks human MKP-1 phosphatase activity; AID 374; recombinant MKP-1, OMFP hydrolysis fluorescence; actives 0.15% (n = 65,000); inhibition, %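 (compounds tested at a single concentration somewhere between 10 and 100 µM)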; P28562;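 active = inhibition above about 50%, limit read from the data; inconclusive = inhibition over screen mean plus 3 SD, below that limit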
M1 antagonist – antagonists of rat M1 muscarinic receptor. CHO-M1 cells, Fluo-4 calcium, ACh EC80 antagonist mode; active compounds read low. B-score at 10 µM. actives 3.4% (n = 64,000). P08482. AID 628;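 active = calcium fluorescence response, raw or row-and-column corrected B-score, differing from the plate sample mean either way at a set confidence level, mostly lower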
HEK293 NFkB inh – lowers PMA/ionomycin-induced NF-kB signal in HEK293 cells; AID 465; inhibition, % at 3 µM; HEK-293 NF-kB luciferase reporter, luminescence; actives 0.21% (n = 62,000);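 active = inhibition above the mean of all tested compounds plus 3 SD, cut at about 40% in these data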
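Reagent: PMA plus ionomycin mix as NF-kB-activating stimulus. Assay system: NF-kB luciferase reporter HEK-293 cells. Technique: luminescence from luciferase substrate reagent. Incubation: 1 h compound pre-incubation, 16 h PMA/ionomycin at 37 °C. Benchmarks: DMSO only as uninhibited control, 10 µM reference inhibitor as full inhibition. Repeats: tested once.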
Cdc25B inh – inhibitors of human Cdc25B phosphatase; recombinant Cdc25B, OMFP fluorescence Ex485/Em525; AID 368; P30305; actives 0.1% (n = 65,000); inhibition, %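 (compounds tested at 10 µM final in the well)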; in the data active = inhibition above about 50%
Her2 expr inh – lowers expression of human Her2 kinase; SKBR-3 HER2 protein level, AlphaScreen, 18-24 h; active compounds read low; HER2 level % of control, % at 10 µM; actives 0.69% (n = 65,000); AID 645;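 active = HER2 level under 5% of the carrier-only control; inconclusive = no clear call, values can overlap the other calls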;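 also: lower value means stronger loss of Her2 protein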
M1 ag – agonists of M1 muscarinic receptor; CHO-M1 cells, Fluo-4 calcium fluorescence, agonist mode; active compounds read high; B-score at 10 µM; actives 3% (n = 64,000);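 active = fluorescence rise, raw or as B-score row- and column-corrected plate score, outside the 99.7% band of its plate's samples, either direction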
M1 ag confirm – rat M1 muscarinic agonism, confirmation; shares compounds with M1 ag; actives 19% (n = 1,700); AID 1488; CHO-M1 cells, Fluo-4 calcium fluorescence, agonist mode; actives lie on both sides; fluorescence change (max-min) at 10 µM;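 active = fluorescence change differs from the solvent-only DMSO control mean at a set confidence level in both duplicate runs; inconclusive = differs from solvent-only control mean in just one of two runs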;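 also: an EC20 dose of acetylcholine follows compound addition during the same imaging run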
M4 ag counter – activates rat M4 receptor in counter-screen for M1 agonists; shares compounds with M1 ag; actives 9% (n = 1,700); fluorescence change (max-min) at 10 µM; CHO M4/Gqi5 cells, Fluo-4 calcium fluorescence, agonist mode; actives lie on both sides;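 active = fluorescence change differing from the plate's solvent-only control wells at 99.7% confidence in both duplicates, whether higher or lower; inconclusive = differs from solvent controls in only one of two duplicates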
Large screens that a line does not name were inactive (follow-up assays come after a bar, where shown).

CN(Cc1cc2ccccc2[nH]c1=O)C(=O)C1CCCCC1	none
CC1(C)CC(=O)c2cnc(NC(=O)c3ccco3)nc2C1	none
CC(=O)Nc1ccc(OCC(O)CN2CCN(c3ccc(C)c(Cl)c3)CC2)cc1 (configuration not stated)	M1 ag 1.9 | M1 ag confirm inactive | M4 ag counter inactive
Cc1ccccc1Nc1ncnc2c1cnn2-c1ccccc1	none
COCCn1c(C)cc(C(=O)COc2nc3ccccc3nc2C)c1C	M1 ag 5.2 | M1 ag confirm inactive | M4 ag counter inactive
CN1C(=O)C(O)(CC(=O)c2ccccn2)c2cc(Br)ccc21 (configuration not stated)	M1 ag -2.7 | M1 ag confirm inconclusive | M4 ag counter inactive
O=C(Nc1nc(-c2ccccc2)cs1)C1CCCN(S(=O)(=O)c2ccccc2)C1 (configuration not stated)	M1 ag 4.5 | M1 ag confirm inconclusive | M4 ag counter inactive
O=C(Nc1ccc2c(c1)OCCO2)c1ccc(Br)c(S(=O)(=O)N2CCOCC2)c1	M1 ag 11 | M1 ag confirm inconclusive | M4 ag counter inactive
Cn1c(SCC(=O)NCc2ccc3c(c2)OCO3)nnc1C1COc2ccccc2O1 (configuration not stated)	none
CN(C)C=Nc1c(Br)cc(Br)c2nonc12	M1 ag 61 | M1 ag confirm 278 | M4 ag counter 617
CC(=O)c1sc(NC(=O)C2(F)C(F)(F)C(F)(F)C(F)(F)C(F)(F)C2(F)F)nc1C	HEK293 NFkB inh 90, M1 ag 9.2 | M1 ag confirm inactive | M4 ag counter inconclusive
Cc1ccccc1CN(c1ccc(C(=O)N2CCCC2)cc1)S(C)(=O)=O	M1 ag 3.2 | M1 ag confirm inactive | M4 ag counter inactive
Cc1nc2ccc(F)cc2cc1C(=O)NC(C)C	none
CCCC(OC(=O)CC1Sc2ccccc2NC1=O)C(=O)NCc1ccco1 (configuration not stated)	M1 ag 2.5 | M1 ag confirm inactive | M4 ag counter inactive
Cc1ccc(-c2csc3nnc(SCC(=O)Nc4cccc(C)n4)n23)cc1	M1 ag 3.9 | M1 ag confirm inconclusive | M4 ag counter inactive
COc1ccccc1N1CCN(c2ncnc3c2oc2ccccc23)CC1	M1 ag 3.9 | M1 ag confirm -29 | M4 ag counter inactive
O=C(CNc1ccc(Oc2ccccc2)cc1)N1CCOCC1	M1 ag 2.8 | M1 ag confirm inconclusive | M4 ag counter inconclusive
CCOC(=O)c1ccc(Nc2nnc(C(C)(C)C)c(=O)[nH]2)cc1	M1 ag 3.5 | M1 ag confirm inactive | M4 ag counter inactive
O=C1CCC(=O)N1CNc1ccc(Oc2ccccc2)cc1	M1 ag -3.2 | M1 ag confirm inconclusive | M4 ag counter inactive
c1cnc(N2CCN(c3nc4ccccc4n4cnnc34)CC2)nc1	none
Cc1cc(C(=O)CSc2nnc(-c3cccs3)o2)c(C)n1-c1ccccc1	none
Cc1cc(C)n(C(=O)CSc2nnc(SCC(=O)n3nc(C)cc3C)s2)n1	none
Cc1ccc(-c2csc(N(CCCN3CCOCC3)C(=O)c3ccco3)n2)cc1	none
Cc1nnc(NC(=O)C2CCCN(S(=O)(=O)Cc3ccccc3)C2)s1 (configuration not stated)	none
CC(C)(C)C(=O)c1sc(Nc2ccccc2)nc1N	MKP-1 inh 85, M1 ag 3.1 | M1 ag confirm inconclusive | M4 ag counter inactive
Cc1noc2nc(-c3cccs3)cc(-c3nnc4n3CCCCC4)c12	none
Cc1nnc(NC(=O)C2C3C=CC(O3)C2C(=O)O)s1 (configuration not stated)	M1 ag 3.4 | M1 ag confirm inconclusive | M4 ag counter inactive
O=C(c1ccco1)N1CCCC(c2nc(-c3ccc(S(=O)(=O)NCc4ccccc4)cc3)no2)C1 (configuration not stated)	none (no result: Her2 expr inh)
Cc1nc(SCn2nnc3ccccc3c2=O)c2c(C)c(C)sc2n1	none
CCN(CC)c1nc2ccccc2nc1C(C#N)C(=O)NCCc1ccccc1 (configuration not stated)	M1 ag 219 | M1 ag confirm 2068 | M4 ag counter 1724
CCn1cnc2sc(C(=O)N(Cc3ccc(N(C)C)cc3)Cc3ccco3)c(C)c2c1=O	M1 ag 12 | M1 ag confirm inactive | M4 ag counter inconclusive
CCOc1ccc(Nc2ncnc3c2cnn3-c2ccccc2)cc1	M1 ag 3.2 | M1 ag confirm inactive | M4 ag counter inconclusive
CC(C)C(NS(=O)(=O)c1cccs1)C(=O)NCc1ccc2c(c1)OCO2 (configuration not stated)	none
CS(=O)(=O)N(CCc1ccccc1)CC(=O)NCc1cccnc1	none
CCc1cc(C(=O)Cc2ccc(F)cc2)c(O)cc1O	none
Clc1ccc(-n2ncc3c(NCC4CCCO4)ncnc32)cc1 (configuration not stated)	M1 ag 3.4 | M1 ag confirm inconclusive | M4 ag counter inactive
COc1cccc(N2CCN(C3CCCC(C)C3)CC2)c1 (configuration not stated)	M1 ag 3.6 | M1 ag confirm inactive | M4 ag counter inactive
COC(=O)CSc1nc(C)c(Oc2ccccc2)c(=O)[nH]1	none (no result: HEK293 NFkB inh)
Cc1cccc2cc3c(N)c(C#N)sc3nc12	M1 ag 8.6 | M1 ag confirm inactive | M4 ag counter inconclusive
Cc1nnc(NC2CCCCC2)[nH]c1=O	none
NC(=O)CN1CCCN(S(=O)(=O)c2ccc(Br)cc2)CC1	none
Cc1nn(-c2ccccc2)c2sc(-c3n[nH]c(=S)o3)cc12	none (no result: M1 antagonist, M1 ag)
CC1(C)CC(=O)C=C(NCCc2ccc(S(N)(=O)=O)cc2)C1	none
CC(=Nc1ccc(O)cc1)c1sc2ccccc2c1O	M1 ag 36 | M1 ag confirm inactive | M4 ag counter inactive
Brc1cnc(N2CCCC2)nc1N1CCOCC1	none
CCOc1ccc2nc(N3CCC(C(=O)N4CCN(C(=O)c5ccco5)CC4)CC3)sc2c1	M1 ag 2.8 | M1 ag confirm inconclusive | M4 ag counter inactive
CCn1c(N)c(C(=O)NCC2CCCO2)sc1=S (configuration not stated)	M1 ag 6.7 | M1 ag confirm inactive | M4 ag counter inactive
CCCC(=O)N=C1SC2CS(=O)(=O)CC2N1c1ccc(CC)cc1 (configuration not stated)	none (no result: Cdc25B inh, Her2 expr inh)
